WT yeast gro inh: growth inhibition of WT strain, primary screen, mitochondrial fusion inhibitor project, WT and mutant strains, chemical genetic. mitochondrial fusion phenotypic screen. actives 2.1% (n = 190,000). inhibition, % at 10 µM. AID 1362, 2008; in the data active = inhibition above about 58%; tested in S. cerevisiae
Cl transport mod: KCC2 cotransporter modulators, thallium flux, primary screen, cell-based, HEK293 KCC2, FluoZin-2 fluorescence, MLSMR. actives 2.2% (n = 190,000). Solute carrier family 12 member 5 (Homo sapiens), Q9H2X9. KCC2 cells, thallium flux FluoZin-2 fluorescence. B-score of Tl+ flux slope (higher = more flux/activation; lower = inhibition) at 10 µM. AID 1456, 2008;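 active = thallium flux slope and its plate-corrected score both differing from the plate sample mean at a set confidence after two filtering rounds, in either direction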;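 note: slope of fluorescence scaled to starting intensity during 10 to 20 s after thallium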
Target sequence (Q9H2X9 whole entry, looked up): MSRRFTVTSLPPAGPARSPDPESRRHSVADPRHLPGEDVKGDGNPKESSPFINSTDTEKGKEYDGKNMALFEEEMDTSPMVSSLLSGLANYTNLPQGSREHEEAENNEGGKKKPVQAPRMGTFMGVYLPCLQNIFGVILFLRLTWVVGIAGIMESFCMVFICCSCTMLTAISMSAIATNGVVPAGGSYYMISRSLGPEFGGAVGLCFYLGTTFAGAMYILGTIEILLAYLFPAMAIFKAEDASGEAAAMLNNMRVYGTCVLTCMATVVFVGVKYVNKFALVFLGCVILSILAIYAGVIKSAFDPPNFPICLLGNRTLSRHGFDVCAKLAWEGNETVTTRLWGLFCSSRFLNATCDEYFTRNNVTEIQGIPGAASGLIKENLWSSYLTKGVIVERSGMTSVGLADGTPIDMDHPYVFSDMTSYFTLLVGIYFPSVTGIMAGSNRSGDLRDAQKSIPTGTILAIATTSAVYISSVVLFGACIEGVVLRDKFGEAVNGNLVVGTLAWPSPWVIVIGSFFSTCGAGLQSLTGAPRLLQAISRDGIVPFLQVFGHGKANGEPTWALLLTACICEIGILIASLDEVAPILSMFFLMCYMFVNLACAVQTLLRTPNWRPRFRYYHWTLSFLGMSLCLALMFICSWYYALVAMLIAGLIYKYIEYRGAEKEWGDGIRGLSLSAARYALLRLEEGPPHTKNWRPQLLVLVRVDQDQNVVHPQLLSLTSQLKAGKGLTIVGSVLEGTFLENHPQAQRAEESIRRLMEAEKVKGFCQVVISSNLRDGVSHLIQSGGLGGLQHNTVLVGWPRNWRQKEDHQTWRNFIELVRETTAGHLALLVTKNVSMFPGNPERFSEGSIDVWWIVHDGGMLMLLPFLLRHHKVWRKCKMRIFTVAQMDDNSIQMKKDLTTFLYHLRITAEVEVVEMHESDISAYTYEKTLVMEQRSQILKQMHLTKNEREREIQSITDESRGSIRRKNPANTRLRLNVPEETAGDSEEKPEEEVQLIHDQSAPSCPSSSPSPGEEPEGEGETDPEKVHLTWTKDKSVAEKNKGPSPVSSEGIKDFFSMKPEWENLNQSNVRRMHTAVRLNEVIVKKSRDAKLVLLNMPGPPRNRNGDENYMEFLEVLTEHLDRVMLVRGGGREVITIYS
MT stabilize HCS: microtubule stabilizers in HeLa cells, primary screen, imaging, high-content imaging. HeLa tubulin immunostaining HCS, 24 h; share of cells brighter than vehicle mean+2SD. % tubulin-high responders, % at 10 µM. actives 0.83% (n = 200,000). AID 2205, 2009;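 active = plate Z-score above 3 for both tubulin-high and condensed-nucleus cell shares, with cell loss under 80%, at 10 µM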;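 note: anti alpha tubulin signal scored within the nucleus-defined area of each cell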
b-catenin transl: modulators of beta-catenin nuclear translocation, primary screen, imaging, HeLa cells, immunofluorescence, high-content; nuclear translocation activity, % at 5 µM; actives 0.3% (n = 190,000);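 active = nuclear translocation activity above 50% at 5 µM, with a well cell count of 50 or more; inconclusive = wells under 50 cells across six images, flagged as toxic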;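 note: per-cell ratio of nuclear to cytoplasmic median beta-catenin stain intensity; plate controls were DMSO negative control for no effect and GSK-3 inhibitor IX positive control for full effect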
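Test system: human HeLa cell line; Doses: 5 µM primary, 0.02–20 µM confirmation; Incubation: 24 h compound exposure, 37°C; Detection: beta-catenin immunofluorescence imaging with DAPI; Read-out: beta-catenin nuclear/cytoplasmic ratio, % activation.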
Pf gamet viab: late stage P. falciparum gametocyte viability inhibitors, primary screen, ATP luminescence, HTS. P. falciparum stage V gametocytes, 24 h. inhibition, % at 10.9 µM. actives 0.065% (n = 150,000);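 active = inhibition above the mean plus 3 SD of compounds within the control limits, set per campaign, cut at about 38% in these data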;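 note: 0% = DMSO wells and 100% = medium only without gametocytes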
KCC2 secondary: KCC2 modulators in sodium-free buffer, confirmation, cell-based, HEK293 KCC2, thallium flux, secondary assay. normalised thallium flux (F/F0 slope) at 10 µM. AID 1713, 2009. shares compounds with Cl transport mod. actives 15% (n = 3,700). FluoZin2 fluorescence; hits give high values;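 active = thallium flux slope above the same plate's solvent-only control mean plus 3 SD; inconclusive = the two replicate wells disagree; inactive = no significant difference from solvent-only control wells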
KCC2 bumet counter: thallium flux persisting under bumetanide in KCC2 cells, confirmation, counter-screen for KCC2 modulator project, cell-based, HEK293 KCC2, FluoZin2, secondary assay 3; actives 49% (n = 3,700); normalized thallium flux at 10 µM; HEK293-KCC2 + bumetanide/ouabain; hits give high values; shares compounds with Cl transport mod; AID 1714, 2009;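 active = thallium entry rate above the same plate's blocked-transporter control wells by more than 3 SD; inconclusive = the two repeat wells disagree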;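 note: raw slope of fluorescence over initial fluorescence between 10 and 20 s after thallium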
KCC2 sec2: KCC2 modulators without ouabain present, confirmation, cell-based, HEK293 KCC2, thallium flux, FluoZin2, secondary assay 2. shares compounds with Cl transport mod. thallium flux FluoZin2 fluorescence; actives lie on both sides; F/F0 rise rate, 10–20 s post-thallium. normalized thallium flux at 10 µM. actives 23% (n = 3,700). AID 1715, 2009;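 active = thallium flux slope more than 3 SD above or below the plate's solvent-only control mean, mostly below; inconclusive = the two repeat wells disagreed; inactive = no significant shift from solvent-only controls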;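 note: raw slope with 0.1% DMSO as baseline and bumetanide as block control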
HEK counter1: thallium flux modulation in parental HEK cells, confirmation, counter-screen for KCC2 modulator project, cell-based, counterscreen 1. shares compounds with Cl transport mod. HEK293 parental cells, thallium flux FluoZin2, ouabain; baseline-ratio fluorescence slope, 10–20 s after thallium. thallium flux rate (normalised fluorescence) at 10 µM. actives 46% (n = 3,700);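 active = thallium flux rate significantly above the same plate's solvent-only control wells, beyond their mean plus 3 SD; inconclusive = the two replicate wells gave conflicting results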
KCC2 retest ouab: KCC2 inhibitors and activators, ouabain retest, confirmation, HEK-KCC2 cells. raw Tl+ flux slope (below DMSO = inhibition, above = activation) at 10 µM. shares compounds with Cl transport mod. HEK293-KCC2, thallium flux FluoZin2 fluorescence; bidirectional: low = inhibitor, high = activator. actives 48% (n = 3,700);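 active = thallium flux slope beyond 3 SD from same-plate DMSO control mean in most replicates, usually higher, sometimes lower; inconclusive = repeat tests gave conflicting results; inactive = no significant difference from controls in most replicates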;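 note: slope of initial-normalized fluorescence between seconds 10 and 20 after thallium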
HEK counter2: native HEK Tl+ uptake effects, second counter-screen – HEK cells, counterscreen 2, counter-screen for KCC2 modulator project, confirmation; AID 1718, 2009; thallium flux slope at 10 µM; actives 33% (n = 3,700); HEK293 parental, thallium flux FluoZin-2 fluorescence slope; shares compounds with Cl transport mod;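 active = thallium flux slope above the same plate's solvent-control mean plus 3 SD in both duplicate wells; inconclusive = duplicate wells that disagreed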;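 note: run without ouabain in cells lacking the KCC2 cotransporter; slope of fluorescence scaled to its starting value between 10 and 20 s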
* hit, by the source's call; ? = inconclusive; . = no result shown. The list is not random: actives were taken first. Their share in the collection is about 4%.

SMILES	WT yeast gro inh	Cl transport mod	MT stabilize HCS	b-catenin transl	Pf gamet viab	KCC2 secondary	KCC2 bumet counter	KCC2 sec2	HEK counter1	KCC2 retest ouab	HEK counter2
CCOC(=O)/C(C)=N/NC(=O)c1cccc([N+](=O)[O-])c1	-11	32*	2	0	.	0.0072	0.026*	0.04*	0.027*	0.034*	0.022*
CCN(CCC(=O)Nc1cc(OC)ccc1OC)Cc1ccccc1	.	.	.	.	23	.	.	.	.	.	.
CCC1=NN2C(=N)/C(=C\c3cccn3-c3ccc(Cl)cc3)C(=O)N=C2S1	29	18*	4	0	.	?	0.043*	0.03	0.014*	0.027	0.011*
Cc1nccc(-c2cccc(N/N=C(\C#N)C(=O)c3ccccc3)c2)n1	.	-5.1*	.	0	-6	?	0.036*	0.031	0.015*	0.025	0.011*
COc1ccc(NC(=O)c2c(N)cnn2C)cc1	.	.	.	.	2	.	.	.	.	.	.
O=C(CCNC(=O)Cn1ccc2ccccc2c1=O)NCCN1CCN(c2cccc(Cl)c2)CC1	0	4.6*	3	-1	7	0.0059	0.0042	0.03	0.0077	0.019	0.01
CCCC(=O)OC1CCS(=O)(=O)c2sccc21 (stereo not given)	8	-0.24	2	-5	15	.	.	.	.	.	.
CC(=O)c1ccccc1C(=O)NCc1cccnc1	-5	0.77	3	-1	.	.	.	.	.	.	.
Fc1ccc(-n2c(-c3ccc4ccccc4n3)n[nH]c2=S)cc1Cl	32	26*	2	-1	-8	0.0075	0.023*	0.042*	0.031*	0.04*	0.019*
Cc1ccc(NC(=S)N(Cc2cccc(Br)c2)CC2CCC(C(=O)O)CC2)cc1 (stereo not given)	6	-0.037	4	-1	1	.	.	.	.	.	.
c1ccc(CC2CCN(c3nnnn3-c3ccccc3)CC2)cc1	62*	.	2	0	-11	0.0067	0.0057	0.028	?	0.016*	0.009
O=C(NC(=S)Nc1ccc(CN2CCOCC2)cc1)c1ccc([N+](=O)[O-])cc1	-4	4.6*	4	3	-13	0.0072	0.0097*	0.035	0.012*	0.022	0.013*
Cc1ccc(-n2nnc3c(=O)n(CC(=O)NCc4ccco4)cnc32)cc1	14	-0.11	3	.	.	.	.	.	.	.	.
CCOC(=O)N1CCN(C(=S)Nc2cc(S(=O)(=O)N3CCOCC3)ccc2Cl)CC1	-15	1.2	4	2	-29	.	.	.	.	.	.
Cc1cccc(NC(=O)Nc2ccc(C)c(C)c2)n1	-9	5.7*	2	-3	.	0.0092	0.0054	0.038	0.0074	0.021	0.011
CC(=O)Nc1ccc(S(=O)(=O)N2CCN(c3nc(C)cc(C)n3)CC2)cc1	.	.	.	.	-8	.	.	.	.	.	.
Cn1c(C(=O)N2CCc3ccccc3C2)cc2c(=O)n3ccccc3nc21	-2	.	6	-2	.	0.0051	0.0063*	0.027	0.0073	0.015*	0.011
O=C(CSc1nnc(-c2ccc3c(c2)OCO3)o1)Nc1ncc(C(F)(F)F)cc1Cl	71	27*	3	0	6	0.016*	0.042*	0.034	?	0.045*	?
O=C(NCc1ccccc1)C1CCN(S(=O)(=O)c2ccc(Cl)cc2)CC1	-2	-0.33	3	-1	.	.	.	.	.	.	.
Cc1ccc(/C=C2/SC(=O)NC2=S)o1	-2	94*	3	0	.	?	0.07*	0.098*	0.1*	0.094*	0.099*
O=C(c1ccc2c(=O)n3c(nc2c1)CCCCC3)N1CCc2ccccc21	.	-2.2	.	0	-41	.	.	.	.	.	.
CC(=O)Nc1ccc(S(C)(=O)=O)c(C)c1	-13	-0.18	1	0	-19	.	.	.	.	.	.
CC(=O)c1cccc(NC(=S)NC(=O)c2ccccc2Br)c1	-10	7*	2	-10	-13	0.014*	0.076*	0.038	0.017*	?	0.013*
CC1CCCCN1CCCn1c(=S)[nH]c2ccccc2c1=O (stereo not given)	11	.	3	0	12	.	.	.	.	.	.
S=C(NCCCc1ccccc1)Nc1ccc(Cl)cc1	72*	-3.7*	2	1	-29	0.0071	0.0055	0.029	0.0073	0.032*	0.0099
SMILES	WT yeast gro inh	Cl transport mod	MT stabilize HCS	b-catenin transl	Pf gamet viab	KCC2 secondary	KCC2 bumet counter	KCC2 sec2	HEK counter1	KCC2 retest ouab	HEK counter2
CCN(CC)C(=O)Cn1cc(C(=O)C(=O)N2CC=C(c3ccccc3)CC2)c2ccccc21	-9	-1.2	2	0	-2	.	.	.	.	.	.
O=S(=O)(c1ccccc1)N1CCN=C1SCc1ccccc1	6	-3.6*	1	4	11	0.0058	?	0.028	0.0068	0.015*	0.0098
O=C(Nc1ccccc1Cl)c1cccs1	-44	-1.9	1	-3	2	.	.	.	.	.	.
C=CCn1c(O)c(N=NC(=S)Nc2ccc(OC)cc2)c2ccccc21	4	53*	4	6	13	0.0065	0.061*	0.064*	0.059*	0.058*	0.05*
COc1ccc(OC)c(NC(=O)CN(C)CC(=O)Nc2ccccc2Br)c1	-3	0.46	2	-3	16	.	.	.	.	.	.
C(=N\Nc1nc2ccccc2[nH]1)/c1ccccc1	3	-0.15	.	0	-25	.	.	.	.	.	.

Bioassay records as filed in PubChem.
